Measurements collected from several papers.
Values after ≈ are worked out from the molar mass of the structure shown.
Organism: Escherichia coli

CC1(C)SC2C(NC(=O)C(NC(=O)C3=C(O)C4(CC4)NC3=O)c3ccccc3)C(=O)N2C1C(=O)O (stereo not drawn)
inhibition zone (microbial growth, well diffusion; BW25113; 200 µM): 10 mm

N=C(N)c1ccccc1OCc1ccccc1COc1ccccc1C(=N)N
MIC (microbial growth; BW25113): > 200 µg/mL

CC(C)Oc1c(NC(=O)c2ccc(NC(=O)[C@H](CC(N)=O)NC(=O)c3ccc(CCNC(=O)c4ccc(C#N)cc4)cc3)cc2)ccc(C(=O)Nc2ccc(C(=O)O)cc2)c1O
MIC (microbial growth; DSM1116): 0.25 µg/mL (≈ 0.298 µM)

COc1cc(C=CC(=O)CC(c2ccc(N(C)C)cc2)n2ccnc2)ccc1O (stereo not drawn)
inhibition zone (microbial growth, disc diffusion; ATCC25922; 250 µg/mL): 8 mm

O=c1cccccc1SSc1cccccc1=O
MIC80 (microbial growth, broth dilution; ATCC35218): 19.8 µM (≈ 5.43 µg/mL)

O=C(O)c1cn(C2CC2)c2cc(N3CCNCC3)c(F)cc2c1=O
inhibition zone (microbial growth; SG458; 1000 µg/mL): 28.5 mm

COc1c(C)c(OS(=O)(=O)c2ccc3ccccc3c2)c(C)c(OS(=O)(=O)c2ccc3ccccc3c2)c1C(=O)/C=C/c1ccccc1
MBC (microbial killing, broth dilution; ATCC25922): > 5000 µg/mL

NS(=O)(=O)c1ccc(-n2cc(COc3cccc4cccnc34)nn2)cc1
IC50 (microbial growth, broth dilution; ATCC25922): 880 µg/mL

CC(C)Oc1c(NC(=O)c2ccc(NC(=O)[C@H](CC(N)=O)NC(=O)c3ccc(NC(=O)c4ccc(S(C)(=O)=O)cc4)cc3)cc2)ccc(C(=O)Nc2ccc(C(=O)O)cc2)c1O
MIC (microbial growth; DSM1116): 2 µg/mL (≈ 2.31 µM)

CSc1ccc(-c2nc3ccc(C)cc3[nH]2)cc1
MIC (microbial growth, broth dilution; ATCC25922): 32 µg/mL (≈ 126 µM)

COc1c(N2C[C@@H]3CCCN[C@@H]3C2)c(F)cc2c(=O)c(C(=O)O)cn(C3CC3)c12
MIC90 (microbial growth; ATCC35218): 0.06 µg/mL (≈ 0.149 µM)

O=[N+]([O-])c1ccc(-c2nc3ccccc3n2Cc2ccccc2)cc1
MIC (microbial growth, broth dilution; ATCC25922): 64 µg/mL (≈ 194 µM)

C#CCCCCCCCCCCCC(O)CC(O)CO (stereo not drawn)
IC50 (microbial growth, broth dilution; ATCC35218): > 200 µg/mL

CC(C)Oc1c(NC(=O)c2ccc(NC(=O)[C@H](CC(N)=O)NC(=O)c3ccc(NC(=O)c4ccc(C#N)cc4)cc3)cc2)ccc(C(=O)Nc2ccncc2)c1O
MIC (microbial growth; DSM1116): > 64 µg/mL

Cc1ccc2nc(-c3cc(Br)ccc3O)[nH]c2c1
MIC (microbial growth, broth dilution; ATCC25922): 64 µg/mL (≈ 211 µM)

Cc1ccc(C(C)C)cc1O
IC50 (microbial growth, broth dilution; ATCC25922): 96.2 µg/mL

N=C(N)c1ccccc1OCCCCCOc1ccccc1C(=N)N
MIC (microbial growth, broth dilution; BW25113): > 200 µg/mL

COc1cc(C=Cc2cc(-c3ccc(N(C)C)cc3)nc(O)n2)ccc1O
inhibition zone (microbial growth, disc diffusion; ATCC25922; 250 µg/mL): 6 mm

O=C(Sc1cccccc1=O)c1ccccc1C(F)(F)F
MIC80 (microbial growth, broth dilution; ATCC35218): 19.8 µM (≈ 6.14 µg/mL)

O=C(N/N=C/c1ccc([N+](=O)[O-])o1)c1ccc(O)cc1
MIC90 (microbial growth; ATCC 8739, ATCC8739): > 1000 µg/mL

C#CCCCCCCCCC=CCC(O)CC(O)CO (stereo not drawn)
IC50 (microbial growth, broth dilution; ATCC35218): > 200 µg/mL

Cc1ccc(-n2cc(COc3cccc4cccnc34)nn2)cc1
IC50 (microbial growth, broth dilution; ATCC25922): 176 µg/mL

Cc1ccc2nc(-c3ccco3)[nH]c2c1
MIC (microbial growth, broth dilution; ATCC25922): 128 µg/mL (≈ 646 µM)

CCCCS(=O)(=O)Oc1cccc2cccnc12
IC50 (microbial growth, broth dilution; ATCC25922): 194 µg/mL

Oc1ccc(-c2cc(Cl)sc2Cl)cc1O
IC50 (microbial growth; AS19; 10 h): 6.1 µM

O=C(N[C@H](CO)[C@H](O)c1ccc([N+](=O)[O-])cc1)C(Cl)Cl
MIC90 (microbial growth; ATCC35218): 0.98 µg/mL (≈ 3.03 µM)

O=C(O)c1cn(C2CC2)c2cc(N3CCNCC3)c(F)cc2c1=O
IC50 (microbial growth, broth dilution; ATCC25922): 0.125 µg/mL

O=C(Sc1cccccc1=O)c1ccc(C(F)(F)F)cc1
MIC80 (microbial growth, broth dilution; ATCC35218): 66.7 µM (≈ 20.7 µg/mL)

CC1(C)SC2C(NC(=O)C(NC(=O)C3=C(O)C(Cc4ccsc4)NC3=O)c3ccccc3)C(=O)N2C1C(=O)O (stereo not drawn)
inhibition zone (microbial growth, well diffusion; BW25113; 200 µM): 10 mm

Cc1ccc(C(C)C)cc1OCc1cn(-c2ccc(S(N)(=O)=O)cc2)nn1
IC50 (microbial growth, broth dilution; ATCC25922): 289 µg/mL

CCN1CCN(C(=O)N[C@@H](C(=O)N[C@@H]2C(=O)N3[C@@H]2SC(C)(C)[C@@H]3C(=O)O)c2ccccc2)C(=O)C1=O
inhibition zone (microbial growth, well diffusion; BW25113; 200 µM): 19 mm

O=S(=O)(Oc1cccc2cccnc12)c1cccs1
IC50 (microbial growth, broth dilution; ATCC25922): 165 µg/mL

CCCCCCCCCCCC(=O)Oc1c(C)c(O)c(C(=O)/C=C/c2ccccc2)c(OC)c1C
MBC (microbial killing, broth dilution; ATCC25922): > 5000 µg/mL

Cc1ccc(C(C)C)cc1OCc1cn(-c2ccc([N+](=O)[O-])cc2)nn1
IC50 (microbial growth, broth dilution; ATCC25922): 532 µg/mL

CC(C)Oc1c(NC(=O)c2ccc(NC(=O)[C@H](CC(N)=O)NC(=O)c3ccc(CNC(=O)c4ccc(C#N)cc4)cc3)cc2)ccc(C(=O)Nc2ccc(C(=O)O)cc2)c1O
MIC (microbial growth; DSM1116): > 64 µg/mL

C=CCn1c(-c2ccc(Cl)cc2)nc2ccccc21
MIC (microbial growth, broth dilution; ATCC25922): 64 µg/mL (≈ 238 µM)

C=CCOc1c(C)c(O)c(C(=O)/C=C/c2ccccc2)c(OC)c1C
MBC (microbial killing, broth dilution; ATCC25922): > 5000 µg/mL

N=C(N)c1ccc(OCc2ccccc2COc2ccc(C(=N)N)cc2)cc1
MIC (microbial growth, broth dilution; ATCC25922): > 200 µg/mL

CCOC(=O)c1c(N)csc1-c1cn(-c2ccccc2)nc1-c1ccc(C)cc1
MBC (microbial killing, broth dilution): 0.125 µg/mL (≈ 0.31 µM)

N=C(N)c1ccc(OCCC(CCOc2ccc(C(=N)N)cc2)c2ccccc2)cc1 (stereo not drawn)
MIC (microbial growth, broth dilution; ATCC25922): > 200 µg/mL

COc1cc(C=Cc2cc(-c3ccccc3)nc(O)n2)ccc1O
inhibition zone (microbial growth, disc diffusion; ATCC25922; 500 µg/mL): 19.7 mm

N=C(N)c1ccc(OCCSCCOc2ccc(C(=N)N)cc2)cc1
MIC (microbial growth, broth dilution; BW25113): > 200 µg/mL

c1cncc(-c2nc3ccccc3[nH]2)c1
MIC (microbial growth, broth dilution; ATCC25922): 64 µg/mL (≈ 328 µM)

CCCCCCCC(=O)Oc1c(C)c(O)c(C(=O)/C=C/c2ccccc2)c(OC)c1C
MBC (microbial killing, broth dilution; ATCC25922): > 5000 µg/mL

N=C(N)c1ccccc1OCc1ccc(COc2ccccc2C(=N)N)cc1
MIC (microbial growth; BW25113): > 200 µg/mL
